Reference: ChEMBL document CHEMBL1154290, “Synthesis and in vitro autoradiographic evaluation of a novel high-affinity radioiodinated ligand for imaging brain cannabinoid subtype-1 receptors” (Bioorg Med Chem Lett, 2009)

Key:
Cannabinoid receptor 1 = Cannabinoid receptor 1 (Homo sapiens, UniProt P21554)
Cannabinoid receptor 2 = Cannabinoid receptor 2 (Homo sapiens, UniProt P34972); experiment: Displacement of [3H]CP-55940 from CB2 receptor by scintillation counting
In short: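 CB2 affinity given as Ki from radioligand displacement, reported as mean ± SD of three determinations.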

[1] = biological target: 5-hydroxytryptamine receptor 1A (Homo sapiens, UniProt P08908); experiment: Displacement of [3H]8OH-DPAT from 5HT1A receptor at 10 uM by scintillation counting
[2] = biological target: Alpha-2C adrenergic receptor (Homo sapiens, UniProt P18825); experiment: Displacement of [125I]Iodoclonidine from alpha-2C adrenergic receptor at 10 uM by scintillation counting
[3] = biological target: Kappa-type opioid receptor (Homo sapiens, UniProt P41145); experiment: Displacement of [3H]U69593 from kappa opioid receptor at 10 uM by scintillation counting
Mu-type opioid receptor = Mu-type opioid receptor (Homo sapiens, UniProt P35372); experiment: Displacement of [3H]DAMGO from mu opioid at 10 uM by scintillation counting
Translocator protein = Translocator protein (Homo sapiens, UniProt P30536); experiment: Displacement of [3H]PK11195 from TSPO at 10 uM by scintillation counting
[4] = biological target: Alpha-1B adrenergic receptor (Homo sapiens) (UniProt P35368); experiment: Displacement of [3H]Prazosin from alpha-1B adrenergic receptor at 10 uM by scintillation counting; conditions: tested as the 125I-labelled form
In short: (§1)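 Receptor-panel selectivity screen: test ligand at a single 10 μM concentration. Each site is assayed by inhibition of binding of its radioligand, read out as percent inhibition (n = 4).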

[5] = biological target: Alpha-2A adrenergic receptor (Homo sapiens) (UniProt P08913); experiment: Displacement of [3H]Clonidine from alpha-2A adrenergic receptor at 10 uM by scintillation counting; conditions: tested as the 125I-labelled form
In short: as §1

[6] = biological target: Alpha-2B adrenergic receptor (Homo sapiens) (UniProt P18089); experiment: Displacement of [3H]Clonidine from alpha-2B adrenergic receptor at 10 uM by scintillation counting; conditions: tested as the 125I-labelled form
In short: as §1

[7] = biological target: Beta-1 adrenergic receptor (Homo sapiens) (UniProt P08588); experiment: Displacement of [125I]Iodopindolol from beta-1 adrenergic receptor at 10 uM by scintillation counting; conditions: tested as the 125I-labelled form
[8] = biological target: Beta-2 adrenergic receptor (Homo sapiens) (UniProt P07550); experiment: Displacement of [125I]Iodopindolol from beta2 adrenergic receptor at 10 uM by scintillation counting; conditions: tested as the 125I-labelled form
[9] = biological target: Beta-3 adrenergic receptor (Homo sapiens) (UniProt P13945); experiment: Displacement of [125I]Iodopindolol from beta3 adrenergic receptor at 10 uM by scintillation counting; conditions: tested as the 125I-labelled form
[10] = biological target: D(1A) dopamine receptor (Homo sapiens) (UniProt P21728); experiment: Displacement of [3H]SCH233930 from dopamine D 1 ( receptor) at 10 uM by scintillation counting; conditions: tested as the 125I-labelled form
In short: as §1

[11] = biological target: D(2) dopamine receptor (Homo sapiens) (UniProt P14416); experiment: Displacement of [3H]N-methylspiperone from dopamine D 2( receptor) at 10 uM by scintillation counting; conditions: tested as the 125I-labelled form
In short: as §1

[12] = biological target: D(3) dopamine receptor (Homo sapiens) (UniProt P35462); experiment: Displacement of [3H]N-methylspiperone from dopamine D 3 ( receptor) at 10 uM by scintillation counting; conditions: tested as the 125I-labelled form
In short: as §1

[13] = biological target: D(4) dopamine receptor (Homo sapiens) (UniProt P21917); experiment: Displacement of [3H]N-methylspiperone from dopamine D 4 ( receptor) at 10 uM by scintillation counting; conditions: tested as the 125I-labelled form
In short: as §1

[14] = biological target: Delta-type opioid receptor (Homo sapiens) (UniProt P41143); experiment: Displacement of [3H]DADLE from delta opioid receptor at 10 uM by scintillation counting; conditions: tested as the 125I-labelled form
In short: as §1

[15] = biological target: Histamine H1 receptor (Homo sapiens) (UniProt P35367); experiment: Displacement of [3H]Pyrilamine from histamine H1 (receptor) at 10 uM by scintillation counting; conditions: tested as the 125I-labelled form
In short: as §1

[16] = biological target: Histamine H2 receptor (Homo sapiens) (UniProt P25021); experiment: Displacement of [3H]Pyrilamine from histamine H2 (receptor) at 10 uM by scintillation counting; conditions: tested as the 125I-labelled form
In short: as §1

[17] = biological target: Histamine H3 receptor (Homo sapiens) (UniProt Q9Y5N1); experiment: Displacement of [3H]alpha-methylhistamine from histamine H3 (receptor) at 10 uM by scintillation counting; conditions: tested as the 125I-labelled form
In short: as §1

[18] = biological target: Histamine H4 receptor (Homo sapiens) (UniProt Q9H3N8); experiment: Displacement of [3H]Histamine from histamine H4 (receptor) at 10 uM by scintillation counting; conditions: tested as the 125I-labelled form
In short: as §1

[19] = biological target: Muscarinic acetylcholine receptor M1 (Homo sapiens) (UniProt P11229); experiment: Displacement of [3H]QNB from Muscarinic acetylcholine receptor M1 at 10 uM by scintillation counting; conditions: tested as the 125I-labelled form
In short: as §1

[20] = biological target: Muscarinic acetylcholine receptor M2 (Homo sapiens) (UniProt P08172); experiment: Displacement of [3H]QNB from Muscarinic acetylcholine receptor M2 at 10 uM by scintillation counting; conditions: tested as the 125I-labelled form
In short: as §1

[21] = biological target: Muscarinic acetylcholine receptor M3 (Homo sapiens) (UniProt P20309); experiment: Displacement of [3H]QNB from Muscarinic acetylcholine receptor M3 at 10 uM by scintillation counting; conditions: tested as the 125I-labelled form
In short: as §1

[22] = biological target: Muscarinic acetylcholine receptor M4 (Homo sapiens) (UniProt P08173); experiment: Displacement of [3H]QNB from Muscarinic acetylcholine receptor M4 at 10 uM by scintillation counting; conditions: tested as the 125I-labelled form
In short: as §1

[23] = biological target: Muscarinic acetylcholine receptor M5 (Homo sapiens) (UniProt P08912); experiment: Displacement of [3H]QNB from Muscarinic acetylcholine receptor M5 at 10 uM by scintillation counting; conditions: tested as the 125I-labelled form
In short: as §1

[24] = biological target: Sodium-dependent noradrenaline transporter (Homo sapiens) (UniProt P23975); experiment: Displacement of [3H]Nisoxetine from NET at 10 uM by scintillation counting; conditions: tested as the 125I-labelled form
In short: as §1

[25] = biological target: Sodium-dependent serotonin transporter (Homo sapiens) (UniProt P31645); experiment: Displacement of [3H]Citalopram from SERT at 10 uM by scintillation counting; conditions: tested as the 125I-labelled form
In short: as §1

[26] = biological target: Sigma non-opioid intracellular receptor 1 (Homo sapiens) (UniProt Q99720); experiment: Displacement of [3H]Pentazocine from sigma1 opioid receptor at 10 uM by scintillation counting; conditions: tested as the 125I-labelled form
In short: as §1

[27] = Displacement of [3H]DTG from […] opioid receptor at 10 uM by scintillation counting; conditions: tested as the 125I-labelled form
In short: as §1

[28] = biological target: Vasopressin V1a receptor (Homo sapiens) (UniProt P37288); experiment: Displacement of [3H]vasopressin from vasopressin1A receptor at 10 uM by scintillation counting; conditions: tested as the 125I-labelled form
In short: as §1

[29] = biological target: Vasopressin V1b receptor (Homo sapiens) (UniProt P47901); experiment: Displacement of [3H]vasopressin from vasopressin1B receptor at 10 uM by scintillation counting; conditions: tested as the 125I-labelled form
In short: as §1

[30] = biological target: Vasopressin V2 receptor (Homo sapiens) (UniProt P30518); experiment: Displacement of [3H]vasopressin from vasopressin2 receptor at 10 uM by scintillation counting; conditions: tested as the 125I-labelled form
In short: as §1

[31] = biological target: 5-hydroxytryptamine receptor 1B (Homo sapiens) (UniProt P28222); experiment: Displacement [3H]GR127543 from 5HT1B (receptor) at 10 uM by scintillation counting; conditions: tested as the 125I-labelled form
In short: as §1

[32] = biological target: 5-hydroxytryptamine receptor 2C (Homo sapiens) (UniProt P28335); experiment: Inhibition of radioligand binding to 5HT1C (receptor) at 10 uM; conditions: tested as the 125I-labelled form
In short: as §1

[33] = biological target: 5-hydroxytryptamine receptor 1D (Homo sapiens) (UniProt P28221); experiment: Displacement [3H]GR127543 from 5HT1D (receptor) at 10 uM by scintillation counting; conditions: tested as the 125I-labelled form
In short: as §1

[34] = biological target: 5-hydroxytryptamine receptor 1E (Homo sapiens) (UniProt P28566); experiment: Displacement of [3H]5-HT from 5HT1E (receptor) at 10 uM by scintillation counting; conditions: tested as the 125I-labelled form
In short: as §1

[35] = biological target: 5-hydroxytryptamine receptor 2A (Homo sapiens) (UniProt P28223); experiment: Displacement of [3H]Ketanserin from 5HT2A (receptor) at 10 uM by scintillation counting; conditions: tested as the 125I-labelled form
In short: as §1

[36] = biological target: 5-hydroxytryptamine receptor 2B (Homo sapiens) (UniProt P41595); experiment: Displacement of [3H]LSD from 5HT2B (receptor) at 10 uM by scintillation counting; conditions: tested as the 125I-labelled form
In short: as §1

[37] = biological target: 5-hydroxytryptamine receptor 2C (Homo sapiens) (UniProt P28335); experiment: Displacement of [3H]Mesulergine from 5HT2C (receptor) at 10 uM by scintillation counting; conditions: tested as the 125I-labelled form
In short: as §1

[38] = biological target: 5-hydroxytryptamine receptor 3A (Homo sapiens) (UniProt P46098); experiment: Displacement of [3H]LY278584 from 5HT3 (receptor) at 10 uM by scintillation counting; conditions: tested as the 125I-labelled form
In short: as §1

[39] = biological target: 5-hydroxytryptamine receptor 5A (Homo sapiens) (UniProt P47898); experiment: Displacement of [3H]LSD from 5HT5A (receptor) at 10 uM by scintillation counting; conditions: tested as the 125I-labelled form
In short: as §1

[40] = biological target: 5-hydroxytryptamine receptor 6 (Homo sapiens) (UniProt P50406); experiment: Displacement of [3H]LSD from 5HT6 (receptor) at 10 uM by scintillation counting; conditions: tested as the 125I-labelled form
In short: as §1

[41] = biological target: 5-hydroxytryptamine receptor 7 (Homo sapiens) (UniProt P34969); experiment: Displacement of [3H]LSD from 5HT7 (receptor) at 10 uM by scintillation counting; conditions: tested as the 125I-labelled form
In short: as §1

[42] = biological target: Alpha-1A adrenergic receptor (Homo sapiens) (UniProt P35348); experiment: Displacement of [3H]Prazosin from alpha-1A adrenergic receptor at 10 uM by scintillation counting; conditions: tested as the 125I-labelled form
In short: as §1

Sequence of 5-hydroxytryptamine receptor 2C (Homo sapiens) (P28335 whole entry): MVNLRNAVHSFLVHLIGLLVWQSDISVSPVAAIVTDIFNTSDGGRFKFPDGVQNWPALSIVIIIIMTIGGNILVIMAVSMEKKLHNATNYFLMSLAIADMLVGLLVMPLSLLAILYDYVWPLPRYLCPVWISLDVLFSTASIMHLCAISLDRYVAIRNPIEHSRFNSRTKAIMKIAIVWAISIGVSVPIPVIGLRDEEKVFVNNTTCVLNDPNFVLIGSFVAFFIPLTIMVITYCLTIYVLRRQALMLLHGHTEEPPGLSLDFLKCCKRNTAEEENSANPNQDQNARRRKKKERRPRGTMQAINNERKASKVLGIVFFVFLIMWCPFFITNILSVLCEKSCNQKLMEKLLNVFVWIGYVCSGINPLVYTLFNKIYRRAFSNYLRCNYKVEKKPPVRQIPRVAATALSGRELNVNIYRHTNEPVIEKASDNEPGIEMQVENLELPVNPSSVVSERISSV
Sequence of Histamine H2 receptor (Homo sapiens) (P25021 whole entry): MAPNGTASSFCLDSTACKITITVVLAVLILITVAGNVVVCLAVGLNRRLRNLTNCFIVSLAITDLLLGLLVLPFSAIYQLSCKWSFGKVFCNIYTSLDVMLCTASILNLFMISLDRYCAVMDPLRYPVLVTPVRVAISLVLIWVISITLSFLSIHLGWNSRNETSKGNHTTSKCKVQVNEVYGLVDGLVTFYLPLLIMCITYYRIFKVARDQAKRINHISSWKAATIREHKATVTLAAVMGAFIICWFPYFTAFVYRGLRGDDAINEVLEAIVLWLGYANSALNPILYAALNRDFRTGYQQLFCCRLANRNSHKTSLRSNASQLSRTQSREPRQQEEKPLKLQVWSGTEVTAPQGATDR
Sequence of Histamine H4 receptor (Homo sapiens) (Q9H3N8 whole entry): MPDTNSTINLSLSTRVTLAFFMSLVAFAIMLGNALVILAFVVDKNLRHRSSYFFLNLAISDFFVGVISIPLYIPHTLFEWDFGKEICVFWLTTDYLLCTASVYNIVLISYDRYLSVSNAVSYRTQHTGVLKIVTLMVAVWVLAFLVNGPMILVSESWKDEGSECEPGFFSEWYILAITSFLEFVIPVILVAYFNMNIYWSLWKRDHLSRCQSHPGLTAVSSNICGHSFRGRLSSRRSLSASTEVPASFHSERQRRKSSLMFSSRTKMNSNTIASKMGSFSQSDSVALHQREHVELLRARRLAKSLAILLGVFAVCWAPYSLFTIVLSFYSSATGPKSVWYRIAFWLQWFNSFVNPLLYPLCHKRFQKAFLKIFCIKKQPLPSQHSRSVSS
Sequence of Histamine H1 receptor (Homo sapiens) (P35367 whole entry): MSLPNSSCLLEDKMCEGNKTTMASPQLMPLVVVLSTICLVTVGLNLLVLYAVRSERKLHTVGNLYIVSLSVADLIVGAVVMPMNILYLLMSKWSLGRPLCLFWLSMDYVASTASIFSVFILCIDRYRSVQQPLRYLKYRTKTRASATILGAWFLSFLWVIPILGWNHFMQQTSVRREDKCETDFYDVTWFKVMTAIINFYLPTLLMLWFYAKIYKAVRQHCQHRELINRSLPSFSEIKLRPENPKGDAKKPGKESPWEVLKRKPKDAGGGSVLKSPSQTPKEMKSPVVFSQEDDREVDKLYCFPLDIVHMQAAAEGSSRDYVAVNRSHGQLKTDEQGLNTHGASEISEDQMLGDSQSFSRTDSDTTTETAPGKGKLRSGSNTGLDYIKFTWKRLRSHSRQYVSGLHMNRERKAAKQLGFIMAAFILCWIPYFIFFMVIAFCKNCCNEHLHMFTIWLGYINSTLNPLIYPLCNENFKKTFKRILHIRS
Sequence of 5-hydroxytryptamine receptor 3A (Homo sapiens) (P46098 whole entry): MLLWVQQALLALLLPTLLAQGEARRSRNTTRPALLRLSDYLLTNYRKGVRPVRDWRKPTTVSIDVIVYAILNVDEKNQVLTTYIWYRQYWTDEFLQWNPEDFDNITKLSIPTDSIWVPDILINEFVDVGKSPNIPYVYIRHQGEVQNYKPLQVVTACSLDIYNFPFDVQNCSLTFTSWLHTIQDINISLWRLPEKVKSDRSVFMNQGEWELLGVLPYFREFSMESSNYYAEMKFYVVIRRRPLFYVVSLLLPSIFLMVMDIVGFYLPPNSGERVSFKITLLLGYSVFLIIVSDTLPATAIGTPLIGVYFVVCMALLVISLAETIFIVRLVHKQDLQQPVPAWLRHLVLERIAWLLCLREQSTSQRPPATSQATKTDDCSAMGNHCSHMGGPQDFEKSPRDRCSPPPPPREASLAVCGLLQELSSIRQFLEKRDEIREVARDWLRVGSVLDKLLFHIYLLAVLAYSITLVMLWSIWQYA
Sequence of Alpha-1A adrenergic receptor (Homo sapiens) (P35348 whole entry): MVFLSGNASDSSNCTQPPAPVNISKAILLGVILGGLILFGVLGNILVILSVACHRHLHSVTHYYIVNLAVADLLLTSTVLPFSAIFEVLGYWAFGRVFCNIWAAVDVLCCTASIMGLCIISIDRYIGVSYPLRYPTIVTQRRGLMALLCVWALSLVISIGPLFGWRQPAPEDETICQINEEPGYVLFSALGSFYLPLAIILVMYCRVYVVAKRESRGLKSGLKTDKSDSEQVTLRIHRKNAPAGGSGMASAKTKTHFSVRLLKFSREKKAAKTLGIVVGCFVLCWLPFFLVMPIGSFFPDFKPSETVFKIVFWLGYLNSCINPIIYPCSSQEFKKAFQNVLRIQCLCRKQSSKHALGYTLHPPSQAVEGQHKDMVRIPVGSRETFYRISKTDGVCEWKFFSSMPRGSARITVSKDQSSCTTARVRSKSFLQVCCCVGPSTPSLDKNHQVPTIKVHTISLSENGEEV
Sequence of Muscarinic acetylcholine receptor M3 (Homo sapiens) (P20309 whole entry, looked up): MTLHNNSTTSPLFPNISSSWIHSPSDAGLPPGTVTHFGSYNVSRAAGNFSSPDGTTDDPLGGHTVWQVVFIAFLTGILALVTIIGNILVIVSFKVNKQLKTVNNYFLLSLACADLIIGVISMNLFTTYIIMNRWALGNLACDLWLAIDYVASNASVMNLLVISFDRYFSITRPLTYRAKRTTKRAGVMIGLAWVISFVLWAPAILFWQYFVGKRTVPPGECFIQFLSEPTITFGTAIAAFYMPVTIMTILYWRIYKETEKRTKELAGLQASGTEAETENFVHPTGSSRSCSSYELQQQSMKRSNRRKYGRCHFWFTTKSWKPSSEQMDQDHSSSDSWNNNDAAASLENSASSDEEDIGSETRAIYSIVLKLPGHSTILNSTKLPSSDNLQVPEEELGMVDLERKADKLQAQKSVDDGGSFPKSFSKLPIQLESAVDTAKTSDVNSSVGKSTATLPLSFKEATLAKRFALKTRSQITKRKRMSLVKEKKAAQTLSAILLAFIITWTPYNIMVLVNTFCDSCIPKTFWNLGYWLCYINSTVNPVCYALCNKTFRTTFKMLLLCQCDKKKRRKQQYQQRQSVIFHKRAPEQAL
Sequence of Sigma non-opioid intracellular receptor 1 (Homo sapiens) (Q99720 whole entry): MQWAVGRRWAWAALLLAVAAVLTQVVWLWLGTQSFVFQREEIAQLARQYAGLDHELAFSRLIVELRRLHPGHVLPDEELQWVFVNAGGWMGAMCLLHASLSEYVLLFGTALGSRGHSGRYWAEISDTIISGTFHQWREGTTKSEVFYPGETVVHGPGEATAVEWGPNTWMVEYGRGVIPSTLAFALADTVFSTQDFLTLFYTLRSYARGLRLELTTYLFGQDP
Sequence of 5-hydroxytryptamine receptor 7 (Homo sapiens) (P34969 whole entry): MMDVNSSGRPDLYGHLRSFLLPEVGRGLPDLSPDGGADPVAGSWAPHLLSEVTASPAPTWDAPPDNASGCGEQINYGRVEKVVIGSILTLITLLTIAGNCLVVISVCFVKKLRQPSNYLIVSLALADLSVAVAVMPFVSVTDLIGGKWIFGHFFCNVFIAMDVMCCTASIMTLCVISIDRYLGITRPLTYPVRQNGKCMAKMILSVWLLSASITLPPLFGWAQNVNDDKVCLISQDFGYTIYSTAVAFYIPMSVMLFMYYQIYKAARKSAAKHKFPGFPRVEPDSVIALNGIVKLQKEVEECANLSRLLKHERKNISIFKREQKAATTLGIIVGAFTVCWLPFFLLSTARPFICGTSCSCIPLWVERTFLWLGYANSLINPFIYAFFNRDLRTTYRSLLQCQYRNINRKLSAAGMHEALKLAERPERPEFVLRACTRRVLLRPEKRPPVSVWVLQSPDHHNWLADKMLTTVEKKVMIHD
Sequence of Alpha-2C adrenergic receptor (P18825 whole entry): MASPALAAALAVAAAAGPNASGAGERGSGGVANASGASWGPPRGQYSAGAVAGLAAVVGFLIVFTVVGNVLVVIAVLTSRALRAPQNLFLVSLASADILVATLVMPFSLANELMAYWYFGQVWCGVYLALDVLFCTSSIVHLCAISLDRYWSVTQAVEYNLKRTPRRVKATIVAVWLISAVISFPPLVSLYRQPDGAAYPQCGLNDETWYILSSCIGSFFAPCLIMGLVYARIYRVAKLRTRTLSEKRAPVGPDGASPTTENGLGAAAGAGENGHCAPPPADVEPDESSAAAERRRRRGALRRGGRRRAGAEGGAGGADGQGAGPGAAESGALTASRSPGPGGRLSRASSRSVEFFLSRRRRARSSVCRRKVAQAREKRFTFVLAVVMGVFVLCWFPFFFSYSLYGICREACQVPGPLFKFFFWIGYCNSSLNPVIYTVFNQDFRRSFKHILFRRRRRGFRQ
Sequence of Histamine H3 receptor (Homo sapiens) (Q9Y5N1 whole entry): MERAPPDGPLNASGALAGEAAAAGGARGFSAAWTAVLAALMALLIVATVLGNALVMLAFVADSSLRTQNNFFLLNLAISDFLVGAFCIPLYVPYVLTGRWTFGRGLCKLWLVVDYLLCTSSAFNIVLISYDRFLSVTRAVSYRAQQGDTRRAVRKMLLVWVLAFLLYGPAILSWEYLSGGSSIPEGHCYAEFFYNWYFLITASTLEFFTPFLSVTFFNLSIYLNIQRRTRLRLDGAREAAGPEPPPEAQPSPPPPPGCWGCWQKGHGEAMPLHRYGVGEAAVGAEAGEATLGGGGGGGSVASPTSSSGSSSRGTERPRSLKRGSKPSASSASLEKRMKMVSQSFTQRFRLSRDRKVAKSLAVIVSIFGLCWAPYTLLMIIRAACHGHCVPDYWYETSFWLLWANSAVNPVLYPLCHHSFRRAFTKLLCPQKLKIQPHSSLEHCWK

COc1ccc(-c2c(C#N)c(C(=O)NN3CCCCC3)nn2-c2ccccc2[125I])cc1
3.4 nM: Ki (Cannabinoid receptor 1)
93.5 nM: Ki [1]
1480 nM: Ki [3]
1500 nM: Ki (Mu-type opioid receptor)
548 nM: Ki (Cannabinoid receptor 2)
3170 nM: Ki (Translocator protein)
> 10000 nM: Ki [2]

COc1ccc(-c2c(C#N)c(C(=O)NN3CCCCC3)nn2-c2ccccc2I)cc1
< 50%: inhibition [4] | inhibition [5] | inhibition [6] | inhibition [7] | inhibition [8] | inhibition [9] | inhibition [10] | inhibition [11] | inhibition [12] | inhibition [13] | inhibition [14] | inhibition [15] | inhibition [16] | inhibition [17] | inhibition [18] | inhibition [19] | inhibition [20] | inhibition [21] | inhibition [22] | inhibition [23] | inhibition [24] | inhibition [25] | inhibition [26] | inhibition [27] | inhibition [28] | inhibition [29] | inhibition [30] | inhibition [31] | inhibition [32] | inhibition [33] | inhibition [34] | inhibition [35] | inhibition [36] | inhibition [37] | inhibition [38] | inhibition [39] | inhibition [40] | inhibition [41] | inhibition [42]
